Results taken from publication PMC11315199 (Heliyon, 2024).

Experiments:
[1] = system: cultured human melanoma cells; settings: cited from earlier work
human melanocytes = settings: doses between 1.25 and 10 μM; cited from earlier work
melanocytes = settings: 1 mM for 48 h; cited from earlier work
tyrosinase = settings: treating hyperpigmentation disorders; cited from earlier work
B16F10 cells = assay: Anti-melanogenesis activity on B16F10 murine melanomas; format: cell-based; settings: 20 μg/ml, 72 h
Outline: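 B16F10 murine melanoma cells (ATCC; DMEM with 10 % FBS) are seeded in 6-well plates and held 24 h in a CO₂ incubator, then exposed to test compound for 72 h. Cells are washed with 1xPBS, dissolved in 10 % NaOH at 60 °C for 1 h, and melanin is read at 450 nm. % anti-melanogenesis = 100 − (Mt/Mc × 100) versus untreated control. Triplicate, three independent experiments; mean ± SD.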

Question: Which “melanin content and tyrosinase activity” value ([1]; 0.25–0.5 mM) does the source give for OC[C@H]1O[C@H](Oc2ccc(O)cc2)[C@H](O)[C@@H](O)[C@@H]1O [AA, Alpha arbutin] here?
Answer: decreased melanin content and tyrosinase activity in a dose-dependent manner

Question: What about the cell proliferation ([1]; 0.25–1 mM) of the same molecule?
Answer: no effect on cell proliferation

Question: For COc1cc(/C=C/C(=O)CC(=O)/C=C/c2ccc(O)c(OC)c2)ccc1O [CC, Curcumin], which melanocyte viability (human melanocytes) is on record?
Answer: without affecting melanocyte viability

Question: Which “cytotoxic or cell growth inhibiting effects” value (melanocytes) does the source give for O=C1O[C@H]([C@@H](O)CO)C([O-])=C1OP(=O)([O-])[O-].O=C1O[C@H]([C@@H](O)CO)C([O-])=C1OP(=O)([O-])[O-].[Mg+2].[Mg+2].[Mg+2] [MAP, Magnesium ascorbyl phosphate] here?
Answer: no noticeable cytotoxic or cell growth inhibiting effects

Question: For CC(=O)Cc1cc(=O)c2c(C)cc(O)c([C@@H]3O[C@H](CO)[C@@H](O)[C@H](O)[C@H]3O)c2o1 [aloesin], which pigmentation reduction (tyrosinase) is on record?
Answer: 34%

Question: With OC[C@H]1O[C@@H](Oc2ccc(O)cc2)[C@H](O)[C@@H](O)[C@@H]1O [arbutin] as the molecule, how does the pigmentation reduction (tyrosinase) read?
Answer: 43.5%

Question: Which “% Anti-melanogenesis” value (B16F10 cells) does the source give for O=c1cc(CO)occ1O [kojic acid] here?
Answer: 44.54 ± 2.47%
